Assay results as given in ChEMBL document CHEMBL4017549, “Structural Basis of Inhibition of ERα-Coactivator Interaction by High-Affinity N-Terminus Isoaspartic Acid Tethered Helical Peptides” (J Med Chem, 2017).
Active and inactive are the calls of the source. The rule behind the calls is not given here. Peptide text beside a SMILES is read from it. * marks the point of attachment. FITC = O=C1OC2(c3ccc(O)cc3Oc3cc(O)ccc32)c2ccc(NC(=S)*)cc21; βAla = NCCC(=O)O

Key:
[1] = system: MCF7; assay: Cytotoxicity against human MCF7 cells assessed as reduction in cell viability at 1 uM after 24 hrs by MTT assay relative to control; format: cell-based; conditions: mcf7, 24 h
[2] = system: MCF7; assay: Cytotoxicity against human MCF7 cells assessed as cell viability up to 100 uM after 24 hrs by MTT assay; format: functional, cell-based
Summary of the method: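 MTT read-out. 5000−10000 cells/well seeded overnight in their own medium: MCF7 and MCF10A in DMEM with phenol red, 10% FBS, 37 °C, 5% CO2; T47D in RPMI1640 with insulin and 10% FBS; MDA-MB-231 in L-15, 10% FBS, no CO2. Serial peptide dilutions or DMSO for 20 h at 37 °C, then MTT 4 h more; formazan in DMSO, A570.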

[3] = system: MCF7; assay: Cytotoxicity against human MCF7 cells assessed as reduction in cell viability at 5 uM after 24 hrs by MTT assay relative to control; format: cell-based; conditions: mcf7, 24 h
[4] = biological target: T1, Estrogen receptor (Homo sapiens) (UniProt P03372); assay: Binding affinity to recombinant human GFP-fused ERalpha LBD (301 to 553 residues) expressed in Escherichia coli BL21(DE3) in presence of 17beta-estradiol by ITC
T1 sequence (whole entry): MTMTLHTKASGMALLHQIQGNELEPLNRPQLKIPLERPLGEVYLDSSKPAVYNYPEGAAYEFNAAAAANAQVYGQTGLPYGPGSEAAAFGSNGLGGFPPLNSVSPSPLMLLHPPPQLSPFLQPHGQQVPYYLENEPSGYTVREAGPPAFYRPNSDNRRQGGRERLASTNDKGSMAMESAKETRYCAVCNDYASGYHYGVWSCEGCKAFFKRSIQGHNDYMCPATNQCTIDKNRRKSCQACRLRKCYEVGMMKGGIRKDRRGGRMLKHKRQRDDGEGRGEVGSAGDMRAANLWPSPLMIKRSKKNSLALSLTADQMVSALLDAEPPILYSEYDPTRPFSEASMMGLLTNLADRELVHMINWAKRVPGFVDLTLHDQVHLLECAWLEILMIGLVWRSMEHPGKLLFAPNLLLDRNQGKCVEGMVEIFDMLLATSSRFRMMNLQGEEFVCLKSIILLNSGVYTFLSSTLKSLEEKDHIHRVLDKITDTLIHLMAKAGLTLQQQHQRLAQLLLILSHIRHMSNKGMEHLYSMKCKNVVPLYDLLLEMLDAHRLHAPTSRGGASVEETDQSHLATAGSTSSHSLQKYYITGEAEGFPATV
Summary of the method: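 ITC at 25 °C. 2 μL injections of 50 μM peptide into 5 μM ERα LBD in 50 mM Tris pH 8.0, 150 mM NaCl, 1 mM TCEP, 0.1 mM 17β-estradiol. Binding isotherm fitted for affinity.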

[5] = Drug uptake in human MCF7 cells assessed per million cells at 5 uM after 3 hrs by FACS analysis; format: ADME, cell-based; conditions: mcf7, 3 h
Summary of the method: (§1)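 Adherent cells seeded overnight, then exposed to 5 μM FITC-labelled peptide or DMSO in FBS-free medium, 3 h, 37 °C. After PBS washes (three), about 10000 cells per sample analysed by flow cytometry; mean cellular fluorescence intensity calculated. More than two independent experiments, SEM.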

[6] = Drug uptake in human MCF7 cells at 5 uM after 3 hrs in presence of 10 nM E2 by DAPI-staining based confocal laser scanning microscopic analysis; conditions: mcf7, 3 h
[7] = species on record: Homo sapiens; assay: Selectivity ratio of Kd for recombinant human ERbeta LBD (259 to 498 residues) to Kd for recombinant human ERalpha LBD (301 to 553 residues)
Summary of the method: (§2)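 Ratio of KD values, each from fluorescence polarization of 10 nM FITC-peptide titrated with the respective LBD after 40 min in the dark at 298 K, with the matching ligand in buffer (10 μM 17β-estradiol, progesterone or vitamin D3).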

[8] = biological target: T2, Estrogen receptor (Homo sapiens, UniProt P03372); assay: Binding affinity to recombinant human GFP-fused ERalpha LBD (301 to 553 residues) expressed in Escherichia coli BL21(DE3) after 40 mins in presence of 17beta-estradiol by fluorescence polarization assay
T2 sequence (P03372 whole entry): T1 sequence (whole entry)

[9] = biological target: T3, Vitamin D3 receptor (Homo sapiens, UniProt P11473); assay: Binding affinity to recombinant human GST-tagged VDR LBD (156 to 453 residues) expressed in Echerichia coli BL21 star (DE3) after 40 mins in presence of vitamin D3 by fluorescence polarization assay
T3 sequence (P11473 whole entry): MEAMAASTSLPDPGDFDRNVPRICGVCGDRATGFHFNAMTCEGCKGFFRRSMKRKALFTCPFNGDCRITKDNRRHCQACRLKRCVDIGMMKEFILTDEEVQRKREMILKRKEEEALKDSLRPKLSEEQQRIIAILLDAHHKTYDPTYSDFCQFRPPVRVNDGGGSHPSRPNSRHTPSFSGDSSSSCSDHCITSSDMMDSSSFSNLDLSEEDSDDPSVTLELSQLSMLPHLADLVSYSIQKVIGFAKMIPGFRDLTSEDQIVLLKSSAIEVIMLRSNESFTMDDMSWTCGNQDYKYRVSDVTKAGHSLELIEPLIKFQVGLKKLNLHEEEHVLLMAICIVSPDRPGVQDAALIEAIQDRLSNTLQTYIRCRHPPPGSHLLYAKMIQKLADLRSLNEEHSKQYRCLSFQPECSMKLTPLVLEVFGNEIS
Summary of the method: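 GST-VDR LBD titrated into 10 nM final FITC-labelled peptide in 20 mM Tris-HCl pH 8.0, 150 mM NaCl, 5% glycerol, 1 mM TCEP containing 10 μM vitamin D3. 40 min dark incubation, polarization at 298 K (ex 480/em 535 nm). KD by nonlinear regression.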

[10] = biological target: T1, Estrogen receptor (Homo sapiens); assay: Binding affinity to recombinant human GFP-fused ERalpha LBD (301 to 553 residues) expressed in Escherichia coli BL21(DE3) in presence of ERalpha inhibitor 4-hydroxytamoxifen by ITC
Summary of the method: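 ITC at 25 °C. 50 μM peptide injected in 2 μL steps into 5 μM ERα LBD in 50 mM Tris pH 8.0, 150 mM NaCl, 1 mM TCEP containing 0.1 mM 4-hydroxytamoxifen instead of estradiol. Isotherm fitted.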

[11] = Drug uptake in human U2OS cells assessed per million cells at 5 uM after 3 hrs by FACS analysis; format: ADME, cell-based; summary of the method: as §1
[12] = biological target: T4, Progesterone receptor (Homo sapiens, UniProt P06401); assay: Binding affinity to recombinant human GST-tagged PGR LBD (678 to 933 residues) expressed in Escherichia coli BL21 star(DE3) after 40 mins in presence of progesterone by fluorescence polarization assay
T4 sequence (P06401 whole entry): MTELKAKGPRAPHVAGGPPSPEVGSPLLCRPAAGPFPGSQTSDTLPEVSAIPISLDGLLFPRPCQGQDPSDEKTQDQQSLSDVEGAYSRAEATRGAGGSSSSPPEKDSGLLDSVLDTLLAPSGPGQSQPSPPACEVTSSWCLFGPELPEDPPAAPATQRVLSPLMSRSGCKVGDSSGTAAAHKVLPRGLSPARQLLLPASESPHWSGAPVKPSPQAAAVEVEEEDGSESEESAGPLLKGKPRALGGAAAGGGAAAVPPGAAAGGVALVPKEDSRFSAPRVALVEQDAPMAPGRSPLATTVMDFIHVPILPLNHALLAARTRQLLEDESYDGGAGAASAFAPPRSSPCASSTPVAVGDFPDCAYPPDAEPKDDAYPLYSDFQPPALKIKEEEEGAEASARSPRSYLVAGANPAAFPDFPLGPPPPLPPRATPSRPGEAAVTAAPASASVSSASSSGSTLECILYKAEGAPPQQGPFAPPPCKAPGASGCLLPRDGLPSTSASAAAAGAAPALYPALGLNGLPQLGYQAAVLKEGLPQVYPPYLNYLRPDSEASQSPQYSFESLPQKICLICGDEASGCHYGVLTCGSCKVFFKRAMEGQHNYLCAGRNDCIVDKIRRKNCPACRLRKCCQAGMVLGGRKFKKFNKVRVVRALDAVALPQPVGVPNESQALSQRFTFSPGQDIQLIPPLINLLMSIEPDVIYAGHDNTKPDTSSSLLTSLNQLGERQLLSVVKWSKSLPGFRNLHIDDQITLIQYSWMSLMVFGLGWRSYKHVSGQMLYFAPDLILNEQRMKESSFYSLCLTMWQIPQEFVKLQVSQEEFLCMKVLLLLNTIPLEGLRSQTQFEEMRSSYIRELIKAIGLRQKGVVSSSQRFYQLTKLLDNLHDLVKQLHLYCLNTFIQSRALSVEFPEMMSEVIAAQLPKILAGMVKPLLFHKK
Summary of the method: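 FITC-labelled peptide at 10 nM final with increasing GST-PgR LBD in 20 mM Tris-HCl pH 8.0, 150 mM NaCl, 5% glycerol, 1 mM TCEP plus 10 μM progesterone. 40 min dark incubation, polarization at 298 K (ex 480/em 535 nm). KD by nonlinear regression against protein concentration.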

[13] = biological target: Estrogen receptor beta (Homo sapiens, UniProt Q92731); assay: Binding affinity to recombinant human GFP-fused ERbeta LBD (259 to 498 residues) expressed in Escherichia coli BL21(DE3) after 40 mins in presence of 17beta-estradiol by fluorescence polarization assay
Summary of the method: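 FITC-labelled peptide at 10 nM final, titrated with increasing purified LBD (ERβ LBD carrying C334S, C369S, C481S) in 20 mM Tris-HCl pH 8.0, 150 mM NaCl, 5% glycerol, 1 mM TCEP with 10 μM 17β-estradiol. Incubated 40 min in the dark, polarization read at 298 K (ex 480/em 535 nm). KD from nonlinear regression of polarization versus protein concentration.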

[14] = species on record: Homo sapiens; assay: Selectivity ratio of Kd for recombinant human GST-tagged VDR LBD (156 to 453 residues) to Kd for recombinant human ERalpha LBD (301 to 553 residues); summary of the method: as §2
[15] = species on record: Homo sapiens; assay: Selectivity ratio of Kd for recombinant human GST-tagged PGR LBD ([…] residues) to Kd for recombinant human ERalpha LBD (301 to 553 residues); summary of the method: as §2

Chain of Estrogen receptor beta (Q92731 whole entry, the tested form may be a part): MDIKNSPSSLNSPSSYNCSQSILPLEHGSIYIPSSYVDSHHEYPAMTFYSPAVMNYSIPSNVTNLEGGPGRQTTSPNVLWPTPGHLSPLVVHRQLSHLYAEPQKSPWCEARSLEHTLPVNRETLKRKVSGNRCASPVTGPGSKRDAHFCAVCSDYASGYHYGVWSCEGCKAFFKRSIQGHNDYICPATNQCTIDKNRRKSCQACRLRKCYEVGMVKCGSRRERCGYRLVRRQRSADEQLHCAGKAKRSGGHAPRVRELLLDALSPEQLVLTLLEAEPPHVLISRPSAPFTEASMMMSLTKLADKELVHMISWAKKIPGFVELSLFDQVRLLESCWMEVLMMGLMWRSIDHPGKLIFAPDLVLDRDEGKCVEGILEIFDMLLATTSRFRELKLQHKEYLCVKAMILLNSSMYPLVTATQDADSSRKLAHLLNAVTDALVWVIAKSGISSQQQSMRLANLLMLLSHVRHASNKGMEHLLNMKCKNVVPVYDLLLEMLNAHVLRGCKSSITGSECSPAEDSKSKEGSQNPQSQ

| Compound | Activity [1] | Activity [2] | Activity [3] | Activity [4] | Drug uptake [5] | Drug uptake [6] | Selectivity ratio [7] | Kd [8] | Kd [9] | Activity [10] | Drug uptake [11] | Kd [12] | Kd [13] | Selectivity ratio [14] | Selectivity ratio [15] |
| --- | --- | --- | --- | --- | --- | --- | --- | --- | --- | --- | --- | --- | --- | --- | --- |
| CC/C(=C(\c1ccccc1)c1ccc(OCCN(C)C)cc1)c1ccccc1 [TAMOXIFEN] | < 20% | Active | < 20% | – | – | – | – | – | – | – | – | – | – | – | – |
| CC[C@H](C)[C@H](NC(=O)[C@H](CCCCN)NC(=O)[C@H](Cc1cnc[nH]1)NC(=O)CCNC(=S)Nc1ccc2c(c1)C(=O)OC21c2ccc(O)cc2Oc2cc(O)ccc21)C(=O)N[C@@H](CC(C)C)C(=O)N[C@@H](Cc1cnc[nH]1)C(=O)N[C@@H](CCCNC(=N)N)C(=O)N[C@@H](CC(C)C)C(=O)N[C@@H](CC(C)C)C(=O)N[C@@H](CCC(N)=O)C(N)=O ({FITC-βAla}-HKILHRLLQ-NH2) | – | – | – | Active | Active | Not Active | 1.8 | 0.118 µM | 0.142 µM | inactive | Active | 0.082 µM | 0.213 µM | 1.2 | 0.7 |
